Screening data: PubChem BioAssay, The Scripps Research Institute Molecular Screening Center
Rows were chosen to be rich in hits. Some 4% of all compounds tested hit in one or more screens of this group.
TAAR1 agonist = human TAAR1 agonists, primary screen, Fluo-8 calcium fluorescence, CHO RD-HGA16 cells; Trace amine-associated receptor 1 (Homo sapiens), Q96RJ0; vehicle wells 0%, saturating PEA agonist 100%; activation, % at 3 µM; 0.99% of 360,000 active; AID 624467, 2012;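 active means activation above the mean activation of all test compounds in the run plus 3 SD, cut at about 38% in these data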
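System: CHO RD-HGA16 cells carrying human TAAR1 plus Gα16; Incubation: 17-24 h seeding, 75 min 37 °C dye, 30 min RT; Measured by: Fluo-8 fluorescence, 5 s baseline then 140 s kinetic read; Control set: DMSO and PEA EC100; Replication: single well for each compound.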
TAAR1 antag = human TAAR1 antagonists, primary screen, Fluo-8 calcium fluorescence, CHO RD-HGA16 cells; Trace amine-associated receptor 1 (Homo sapiens), Q96RJ0; antagonist; inhibition, % at 3 µM; 1.5% of 360,000 active;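 active means inhibition above a per-plate cutoff, the mean inhibition of test compounds on that plate plus 3 SD, cut at about 49% in these data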;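 further: 0% = DMSO plus EC80 beta-PEA response and 100% = DMSO alone without agonist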
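Assay system: RD-HGA16 CHO cells with stable hTAAR1 and Gα16 / Reagent: EC80 β-phenethylamine stimulus / Doses: 3 µM, single point / Timing: dye loading 75 min at 37 °C, then 30 min room temperature / Measured by: Fluo-8 intracellular calcium dye fluorescence, real-time kinetic reads / Controls: vehicle wells and EC80 agonist wells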
OX1R antag-1 = OX1R (HCRTR1) antagonists, primary screen, fluorescence, CHO/OX1R cells, Fluo-8 calcium, orexin A; Fluo-8 calcium fluorescence; AID 434989, 2010; inhibition, % at 5 µM; Orexin/Hypocretin receptor type 1 (Homo sapiens), O43613; 0.43% of 330,000 active;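 active means inhibition above its plate's threshold, mean inhibition of all tested compounds on the plate plus 3 SD, cut at about 37% in these data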;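 further: 0% = orexin A challenge wells and 100% = SB-334867-A antagonist wells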
Target sequence (O43613 whole entry, looked up): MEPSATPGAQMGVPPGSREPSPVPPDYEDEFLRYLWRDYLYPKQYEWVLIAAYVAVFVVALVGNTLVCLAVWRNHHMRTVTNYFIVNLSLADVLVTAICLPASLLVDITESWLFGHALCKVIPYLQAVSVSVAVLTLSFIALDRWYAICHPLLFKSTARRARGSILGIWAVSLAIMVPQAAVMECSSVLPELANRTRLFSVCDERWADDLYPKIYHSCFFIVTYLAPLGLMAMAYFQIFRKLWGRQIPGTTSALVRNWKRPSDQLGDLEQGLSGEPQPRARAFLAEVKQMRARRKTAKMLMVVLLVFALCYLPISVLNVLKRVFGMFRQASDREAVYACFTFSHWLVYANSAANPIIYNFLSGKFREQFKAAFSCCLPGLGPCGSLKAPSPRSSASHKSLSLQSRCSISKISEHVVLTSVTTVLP
OX1R antag-2 = antagonists of human orexin 1 receptor (OX1R). 1.8% of 330,000 active. inhibition, % at 6.6 µM. AID 485270, 2010. OX1R-expressing cells, FRET antagonist read-out; in the data active means inhibition mostly above about 38%, no sharp cut-off; inactive means mostly below about 40%;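 further: 0% = agonist challenge alone and 100% = reference antagonist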
CHO parental Ca = ATP-evoked calcium signal inhibitors, parental CHO, primary screen, counter-screen for OX1R antagonist project, cell-based, fluorescence, Fluo-8 calcium dye; inhibition, % at 5.6 µM; 0.63% of 330,000 active; parental CHO-K1, ATP-induced calcium, Fluo-8 fluorescence;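 active means inhibition above that plate's mean sample inhibition plus 3 SD, cut at about 26% in these data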;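 further: 0% = ATP-challenged DMSO wells and 100% = DMSO wells without ATP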
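Material – parental CHO cells · Reagent – ATP stimulus · Compound – single nominal dose of 5.6 µM per compound · Detection – Fluo-8 fluorescence · Read-out basis – percent inhibition of calcium signal · Controls – ATP-challenged DMSO wells low, unchallenged DMSO wells high · Repeats – no replicates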
OX1R HTRF confirm = OX1R (HCRTR1) antagonists, confirmation, cell-based, HTRF; 49% of 1,800 active; shares compounds with OX1R antag-2; AID 492964, 2010; OX1R-expressing cells, HTRF antagonist assay; inhibition, % at 6.6 µM; in the data active means inhibition above about 55%;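 further: CHO cells expressing OX1R stimulated with orexin A at about EC80; 0% = agonist challenge alone and 100% = reference antagonist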
CHO-K1 HTRF = signal inhibition in parental CHO-K1 cells, counter-screen for OX1R antagonist project, cell-based, HTRF | shares compounds with OX1R antag-2 | HTRF counterscreen | inhibition, % at 6.6 µM | 48% of 1,800 active; in the data active means inhibition above about 17%;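 further: 0% = agonist challenge with vehicle and 100% = vehicle alone without agonist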
An asterisk follows results filed as active; x = no result shown.

SMILES	TAAR1 agonist	TAAR1 antag	OX1R antag-1	OX1R antag-2	CHO parental Ca	OX1R HTRF confirm	CHO-K1 HTRF
COc1cccc(/C=C2/Sc3ccc(C(=O)NC4CC4)cc3NC2=O)c1	1	-3	x	x	x	x	x
NS(=O)(=O)c1ccc(N=Cc2c(O)c3ccccc3oc2=O)cc1	1	-4	-15	77*	-5	21	-11
Cc1oc2c(c1C(=O)O)C(=O)c1ccccc1C2=O	0	0	0	97*	-6	72*	86*
CN(c1ccccc1)S(=O)(=O)c1ccc(NC(=O)c2ccccc2)cc1	7	20	-3	8	-7	x	x
Cc1ncsc1CCOC(=O)c1ccc([N+](=O)[O-])cc1	11	5	-19	82*	-6	29	34*
O=C(NC1CCCC1)[C@@H]1CCCN1C(=O)[C@H](Cc1cccnc1)NC(=O)N1CCOCC1	3	-6	x	x	x	x	x
CC1CN(C(=O)COC(=O)Cc2c(Cl)cccc2Cl)CC(C)O1 (stereo not given)	2	-23	-7	5	-13	x	x
COc1cccc(NC(=O)C2CCN(S(=O)(=O)c3ccc(N4CCCC4=O)cc3)CC2)c1	9	16	x	x	x	x	x
Cc1ccc(NC(=O)c2oc3ccccc3c2C)nc1	4	-36	14	84*	-12	79*	3
O=C(CCCOc1cccc(Br)c1)NCCOc1ccccc1	0	-17	-7	21	-7	x	x
Cc1cccc(NC(=O)CNC(=O)c2cc(S(=O)(=O)N(C)C)ccc2N2CCCC2)c1C	3	-13	x	x	x	x	x
Cn1c(=O)c2nc3ccccc3nc2n(C)c1=O	0	-26	13	160*	7	92*	95*
CN(C(=O)CSc1ncc(C(F)(F)F)cc1Cl)c1c(N)n(Cc2ccccc2)c(=O)[nH]c1=O	1	-20	20	89*	-2	68*	4
CCOc1ccc(OCC(=O)c2c(O)c3ccccc3oc2=O)cc1	6	-6	-8	79*	5	16	-11
CCOC(=O)C1=C(C(=O)OCC)C2N(Cc3ccc(C#N)cc3)c3ccccc3[C@@]23C[C@@H](C(=O)OC)N(S(=O)(=O)c2ccc(C)cc2)C3=N1 (stereo not given in full)	1	-30	x	x	x	x	x
CCN1C(=O)[C@@H]2[C@@H](c3ccc(-c4ccc(F)cc4)c(OC)c3)N3CCCC[C@@]3(C(=O)OC)[C@@H]2C1=O	15	10	-6	82*	-41	42	-3
NC(=O)c1cc(Cc2ccccc2)sc1NC(=O)c1ccco1	6	-10	-15	26	-19	x	x
CN(c1cccnc1)c1ccc(NC(=O)CCc2c[nH]c3ccccc23)cc1Br	3	10	x	x	x	x	x
O=C(Cn1c(C(F)(F)F)nc2ccccc21)OCC(=O)c1c[nH]c2ccccc12	13	41	-9	12	-3	x	x
COc1ccc(-c2nn(CCC(=O)O)cc2/C=C2\SC(N)=NC2=O)cc1	1	-6	22	77*	0	41	31*
Oc1ccc(NC(=S)N=Nc2c(O)[nH]c3ccccc23)cc1	6	24	-4	92*	-7	80*	7
COC(=O)C1C(=O)CC(C)(O)C(C(=O)OC)C1/C=C/c1ccccc1 (stereo not given)	12	-3	-16	24	-11	x	x
CCN(CC)C(=O)CSc1nnc2nnc3cc(C)ccc3n12	2	-16	-19	91*	-21	60*	103*
COC(=O)c1ccc(OCC(O)CN2C(=O)NC(C)(C)C2=O)cc1 (stereo not given)	3	-8	x	x	x	x	x
COc1ccc(NC(=S)Nc2ccc3nsnc3c2)cc1	7	12	-28	88*	-15	44	40*
